According to publication PMC9398548 (European journal of pharmaceutical sciences : official …, 2020):

Columns and labels:
K562 cells = experiment: MTT cytotoxicity assay in K562 cells; format: cell-based; details: read-out: K562- IC50; MTT, 48 h, Mean±SD, n=3
Summary of the method: (§1)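 Cells were grown in suspension in RPMI 1640 with 10% FBS and penicillin/streptomycin/amphotericin B at 37 °C under 5% CO2. They were seeded at ~5×10^3 cells/well, kept overnight, then exposed to test compounds diluted in DMSO for 48 h. Cells were pelleted (300 g, 4 °C, 5 min) and washed twice in phosphate buffer. MTT (5 mg/ml stock) was added for 4 h at 37 °C, formazan dissolved in DMSO, and A570 read. Triplicate; IC50 given as mean±SD.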

CEM cells [1] = experiment: MTT cytotoxicity assay in CEM cells; format: cell-based; details: read-out: CEM- IC50, 48 h, Mean±SD, n=3
Summary of the method: as §1

GLUT5 = format: cell-based, human
Summary of the method: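 Uses hexose-transporter-null VW4000 yeast expressing human GLUT5, cultured at 30 °C and 180 rpm. Cells were grown one day in YEP/2% maltose with G418, then 1–2 days in YEP/2% fructose starting from OD600 ~0.5. Washed cells in PBS pH 7.4 (OD600 ~10) took up 10 mM C14-fructose for 10 min. Uptake was stopped with ice-cold KPi/LiCl quench buffer pH 5.5, then filtered and scintillation-counted. Controls were 1% DMSO and 100 μM MSNBA. Screening was at 100 μM; three independent measurements.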

GLUT4 = target: T1, GLUT4 (Homo sapiens, UniProt P14672); format: cell-based
T1 sequence (P14672 1-509): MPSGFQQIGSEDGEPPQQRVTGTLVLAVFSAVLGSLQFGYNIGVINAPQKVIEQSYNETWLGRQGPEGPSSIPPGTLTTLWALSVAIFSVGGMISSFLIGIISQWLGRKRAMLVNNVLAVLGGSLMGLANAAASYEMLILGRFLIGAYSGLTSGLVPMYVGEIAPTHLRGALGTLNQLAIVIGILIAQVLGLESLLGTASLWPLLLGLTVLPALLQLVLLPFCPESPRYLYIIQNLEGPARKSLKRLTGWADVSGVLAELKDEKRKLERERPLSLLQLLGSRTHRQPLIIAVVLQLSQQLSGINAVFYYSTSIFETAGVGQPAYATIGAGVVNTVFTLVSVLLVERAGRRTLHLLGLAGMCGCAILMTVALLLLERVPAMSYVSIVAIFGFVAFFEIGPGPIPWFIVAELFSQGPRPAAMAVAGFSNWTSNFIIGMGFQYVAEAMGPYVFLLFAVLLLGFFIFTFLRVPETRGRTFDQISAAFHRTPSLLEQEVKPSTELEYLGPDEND
Summary of the method: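 VW4000fgy1erg4 hxt0 yeast expressing human GLUT4 were cultured at 30 °C, first in SC-uracil/1% maltose and then in SC-uracil/0.2% glucose from OD600 ~0.5. Cells in PBS pH 7.4 (OD600 ~10) were fed 5 mM C14-glucose for 10 min. The reaction was quenched in ice-cold buffer pH 5.5, then filtered and scintillation-counted. Vehicle control was 1% DMSO; 200 μM phloretin served as positive control.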

white blood cells (WBCs) = experiment: MTT assay on non-transformed white blood cells; format: cell-based, human; details: 48 h treatment with 100 μM
Summary of the method: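 WBCs from a healthy adult volunteer were isolated by HiSep centrifugation at 400 xg for 30 min, followed by repeated RBC lysis and PBS washes. Cells were held at 37 °C under 5% CO2 overnight in 96-well plates. Test compound was applied at 2.5–100 μM for 48 h. After two PBS washes, MTT was added for 4 h at 37 °C; formazan was dissolved in DMSO and absorbance read at 570 nm.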

CEM cells [2] = experiment: Apoptosis induction by flow cytometry; format: cell-based; details: IC50 concentration, 24 h
Summary of the method: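 CEM cells seeded in 24-well plates and held overnight at 37 °C under CO2. Medium was then replaced, and cells were exposed to the test compound for 24 h; untreated cells served as the negative control. Cells were washed in PBS, pelleted at 500 xg and 4 °C, resuspended in ice-cold binding buffer, and stained with annexin V-FITC plus PI for 15 min on ice in the dark. Analysed by flow cytometry, in triplicate.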

GLUT1 = target: T2, GLUT1 (Homo sapiens, UniProt P11166); format: cell-based
T2 sequence (P11166 1-492): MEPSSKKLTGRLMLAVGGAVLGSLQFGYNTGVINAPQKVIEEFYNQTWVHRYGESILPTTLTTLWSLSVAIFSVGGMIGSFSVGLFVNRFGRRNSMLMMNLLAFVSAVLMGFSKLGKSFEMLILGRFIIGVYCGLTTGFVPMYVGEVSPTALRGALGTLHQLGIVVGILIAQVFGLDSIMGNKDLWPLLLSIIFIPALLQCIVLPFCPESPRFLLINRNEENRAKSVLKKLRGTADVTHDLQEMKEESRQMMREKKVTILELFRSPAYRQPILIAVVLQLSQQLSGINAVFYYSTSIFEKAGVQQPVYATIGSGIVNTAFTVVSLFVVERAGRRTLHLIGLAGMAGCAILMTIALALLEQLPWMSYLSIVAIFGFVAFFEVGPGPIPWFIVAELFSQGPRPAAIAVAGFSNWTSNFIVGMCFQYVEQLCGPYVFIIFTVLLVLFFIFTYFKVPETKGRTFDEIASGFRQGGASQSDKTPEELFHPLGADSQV
Summary of the method: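 VW4000fgy1 hxt0 yeast carrying human GLUT1 were grown at 30 °C: first in SC-uracil/2% maltose for 2–3 days, then 1–2 days in SC-uracil/2% glucose from OD600 ~0.5. Cells were resuspended in PBS pH 7.4 at OD600 ~10 and given 5 mM C14-glucose for 10 min. Uptake was quenched with ice-cold buffer pH 5.5, filtered, and counted. Controls: 1% DMSO and 200 μM phloretin.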

CEM cells [3] = experiment: Cell cycle analysis by flow cytometry; format: cell-based; details: IC50 concentration, 24 h
Summary of the method: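 Cells were seeded in 24-well plates overnight, then given fresh medium and exposed to the test compound for 24 h beside an untreated control. After a PBS wash, cells were fixed in ice-cold 70% ethanol on ice for 2 h, then washed again. They were stained with PI for 15 min at 37 °C and analysed by flow cytometry within 30 min, in triplicate.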

[4] = primary screen, 100 μM compound

IC50 (GLUT5; read-out: GLUT5 IC50, hxt0 yeast cells expressing GLUT5, 10 mM C14-fructose, 10 minutes): 34.5 ± 2.4 µM
decrease of relative transport activity of GLUT4 (GLUT4; [4]): > 50%
IC50 (GLUT4; read-out: GLUT4 IC50, hxt0 yeast cells expressing GLUT4, 5 mM C14-glucose, 10 minutes): 9.5 ± 2.8 µM
decrease of relative transport activity of GLUT1 (GLUT1; [4]): > 50%
IC50 (GLUT1; read-out: GLUT1 IC50, hxt0 yeast cells expressing GLUT1, 5 mM C14-glucose, 10 minutes): 5.4 ± 1.3 µM
SMILES: O=C(CN1C(=O)SC(=Cc2ccc(Cl)cc2)C1=O)Nc1ccc(Cl)cc1C(F)(F)F [Compound G5, 2-[5-(4-Chlorobenzylidene)-2,4-dioxothiazolidin-3-yl]-N-(4-chloro-2-trifluromethylphenyl) acetamide]
IC50 (K562 cells): 34.9 ± 1.07 µM
IC50 (CEM cells [1]): 13.5 ± 3.88 µM
decrease of relative transport activity of GLUT5 (GLUT5; [4]): > 50%
viable WBC cells (white blood cells (WBCs)): More than 66%
percentage of cells in early apoptotic phase (CEM cells [2]): 1.30%
percentage of cells in late apoptotic phase (CEM cells [2]): 59.22%
percentage of live cells (CEM cells [2]): 25.58%
percentage of necrotic cell population (CEM cells [2]): 13.90%
percentage of cells arrested in G0-G1 phase (CEM cells [3]): 52.0%
percentage of cells arrested in the G2-M phase (CEM cells [3]): 22.1%
